According to ChEMBL document CHEMBL4406880, “Design, synthesis, and bioactivity of dihydropyrimidine derivatives as kinesin spindle protein inhibitors” (Bioorg Med Chem, 2019):

What was measured:
Type in all cases: functional
SK-MEL-5 = experiment: Growth inhibition of human SK-MEL-5 cells assessed as cell viability at 1 uM incubated for 48 hrs by sulforhodamine B assay; details: SK-MEL-5, 48 h, read-out: Activity
IGROV-1 = experiment: Growth inhibition of human IGROV1 cells incubated for 48 hrs by sulforhodamine B assay; details: IGROV-1, 48 h
Procedure, shortened: (§1)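 NCI-60 five-dose SRB assay in RPMI 1640 with 5% FBS, 37 °C, 5% CO2. Compound given at five tenfold dilutions, 0.01–100 µM, for 48 h. Adherent cells fixed with TCA, suspension cells with 16% final TCA. Bound SRB read at 515 nm and growth calculated against time-zero and untreated controls. GI50 taken from dose–response curves as the concentration giving a 50% decrease in net cell growth.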

OVCAR-5 [1] = experiment: Growth inhibition of human OVCAR5 cells assessed as cell viability at 100 uM incubated for 48 hrs by sulforhodamine B assay; details: OVCAR-5, 48 h, read-out: Activity
HCC 2998 = experiment: Growth inhibition of human HCC2998 cells assessed as cell viability at 1 uM incubated for 48 hrs by sulforhodamine B assay; details: HCC 2998, 48 h, read-out: Activity
HCT-116 = experiment: Growth inhibition of human HCT116 cells assessed as cell viability at 100 uM incubated for 48 hrs by sulforhodamine B assay; details: HCT-116, 48 h, read-out: Activity
OVCAR-4 = experiment: Growth inhibition of human OVCAR4 cells assessed as cell viability at 0.001 uM incubated for 48 hrs by sulforhodamine B assay relative to control; details: OVCAR-4, 48 h, read-out: Activity
HOP-92 = experiment: Growth inhibition of human HOP92 cells incubated for 48 hrs by sulforhodamine B assay; details: HOP-92, 48 h
Procedure, shortened: (§2)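 NCI-60 five-dose assay, SRB end-point, same culture conditions. Compound is tested at tenfold dilutions of 0.01, 0.1, 1, 10 and 100 µM for 48 h at 37 °C, with DMSO/PBS vehicle controls. Percentage growth at each concentration is taken against untreated cells and a time-zero plate. GI50 is 50% net growth decrease, TGI is total growth inhibition, and LC50 is 50% loss of initial cells.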

UO-31 = experiment: Growth inhibition of human UO31 cells assessed as cell viability at 1 uM incubated for 48 hrs by sulforhodamine B assay; details: UO-31, 48 h, read-out: Activity
HL-60(TB) = experiment: Growth inhibition of human HL-60(TB) cells assessed as cell viability at 100 uM incubated for 48 hrs by sulforhodamine B assay; details: HL-60, 48 h, read-out: Activity; procedure, shortened: as §2
SNB-19 = experiment: Growth inhibition of human SNB19 cells assessed as cell viability at 0.1 uM incubated for 48 hrs by sulforhodamine B assay; details: SNB-19, 48 h, read-out: Activity
NCI-H522 = experiment: Growth inhibition of human NCI-H522 cells assessed as cell viability at 0.1 uM incubated for 48 hrs by sulforhodamine B assay; details: NCI-H522, 48 h, read-out: Activity
T47D = experiment: Growth inhibition of human T47D cells assessed as cell viability at 100 uM incubated for 48 hrs by sulforhodamine B assay; details: read-out: Activity
SR = experiment: Growth inhibition of human SR cells assessed as cell viability at 100 uM incubated for 48 hrs by sulforhodamine B assay; details: read-out: Activity
OVCAR-3 = experiment: Growth inhibition of human OVCAR3 cells incubated for 48 hrs by sulforhodamine B assay; details: OVCAR-3, 48 h; procedure, shortened: as §1
NCI-H226 = experiment: Growth inhibition of human NCI-H226 cells assessed as cell viability at 0.001 uM incubated for 48 hrs by sulforhodamine B assay relative to control; details: NCI-H226, 48 h, read-out: Activity
SN12C = experiment: Growth inhibition of human SN12C cells assessed as cell viability at 0.001 uM incubated for 48 hrs by sulforhodamine B assay relative to control; details: read-out: Activity
OVCAR-5 [2] = experiment: Growth inhibition of human OVCAR5 cells assessed as cell viability at 0.001 uM incubated for 48 hrs by sulforhodamine B assay relative to control; details: OVCAR-5, 48 h, read-out: Activity
HT-29 [3] = experiment: Growth inhibition of human HT-29 cells assessed as cell viability at 100 uM incubated for 48 hrs by sulforhodamine B assay; details: HT-29, 48 h, read-out: Activity
DU-145 = experiment: Growth inhibition of human DU145 cells incubated for 48 hrs by sulforhodamine B assay; details: DU-145, 48 h
Procedure, shortened: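 NCI-60 five-dose mode: five tenfold dilutions (0.01, 0.1, 1, 10, 100 µM) are applied for 48 h to cells in RPMI 1640 with 5% FBS at 37 °C. Endpoint is TCA fixation with sulforhodamine B read at 515 nm. % growth comes from the 0 h and control absorbances. GI50 is the concentration giving a 50% reduction in net cell growth.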

SK-OV-3 = experiment: Growth inhibition of human SKOV3 cells assessed as cell viability at 0.001 uM incubated for 48 hrs by sulforhodamine B assay relative to control; details: SK-OV-3, 48 h, read-out: Activity
SF-295 = experiment: Growth inhibition of human SF295 cells assessed as cell viability at 100 uM incubated for 48 hrs by sulforhodamine B assay; details: SF-295, 48 h, read-out: Activity
HT-29 [4] = experiment: Growth inhibition of human HT-29 cells assessed as cell viability at 0.1 uM incubated for 48 hrs by sulforhodamine B assay; details: HT-29, 48 h, read-out: Activity
OVCAR-8 = experiment: Growth inhibition of human OVCAR8 cells assessed as cell viability at 0.1 uM incubated for 48 hrs by sulforhodamine B assay; details: OVCAR-8, 48 h, read-out: Activity
BT-549 = experiment: Growth inhibition of human BT549 cells assessed as cell viability at 0.1 uM incubated for 48 hrs by sulforhodamine B assay; details: BT-549, 48 h, read-out: Activity
NCI-H322M = experiment: Growth inhibition of human NCI-H322M cells incubated for 48 hrs by sulforhodamine B assay; procedure, shortened: as §2
MOLT-4 = experiment: Growth inhibition of human MOLT4 cells assessed as cell viability at 0.001 uM incubated for 48 hrs by sulforhodamine B assay relative to control; details: MOLT-4, 48 h, read-out: Activity
[5] = read-out: LC50 (the source's name)
[6] = read-out: pLC50 (the source's name) (converted)

SMILES: CC1=C(C(=O)OCc2ccccc2)C(c2ccc3c(c2)OCO3)n2c(nc3ccccc32)N1 (racemic)
- viability at 1 µM (SK-MEL-5): 32%
- GI50 (IGROV-1; read-out: GI50): 620 nM
- CC50 (IGROV-1; [5]): > 100 µM
- TGI (IGROV-1; read-out: TGI): > 100 µM
- GI50 (IGROV-1; read-out: pGI50 (converted)): 617 nM
- CC50 (IGROV-1; [6]): > 100 µM
- TGI (IGROV-1; read-out: pTGI): > 100 µM
- viability at 100 µM (OVCAR-5 [1]): 51%
- viability at 1 µM (HCC 2998): 59%
- viability at 100 µM (HCT-116): 18%
- viability at 0.001 µM (OVCAR-4): 82%
- LC50 (concentration killing 50% of initial cells) (HOP-92; read-out: LC50): > 100 µM
- TGI (HOP-92; read-out: TGI): > 100 µM
- LC50 (concentration killing 50% of initial cells) (HOP-92; read-out: pLC50 (converted)): > 100 µM
- TGI (HOP-92; read-out: pTGI): > 100 µM
- viability at 1 µM (UO-31): 38%
- viability at 100 µM (HL-60(TB)): 9%
- viability at 0.1 µM (SNB-19): 95%
- viability at 0.1 µM (NCI-H522): 57%
- viability at 100 µM (T47D): 34%
- viability at 100 µM (SR): 38%
- GI50 (OVCAR-3; read-out: GI50): 260 nM
- CC50 (OVCAR-3; [5]): > 100 µM
- TGI (OVCAR-3; read-out: TGI): 1090 nM
- GI50 (OVCAR-3; read-out: pGI50 (converted)): 257 nM
- CC50 (OVCAR-3; [6]): > 100 µM
- TGI (OVCAR-3; read-out: pTGI (converted)): 1100 nM
- viability at 0.001 µM (NCI-H226): 93%
- viability at 0.001 µM (SN12C): 89%
- viability at 0.001 µM (OVCAR-5 [2]): 93%
- viability at 100 µM (HT-29 [3]): 5%
- GI50 (DU-145; read-out: GI50): 590 nM
- CC50 (DU-145; [5]): > 100 µM
- TGI (DU-145; read-out: TGI): > 100 µM
- GI50 (DU-145; read-out: pGI50 (converted)): 589 nM
- CC50 (DU-145; [6]): > 100 µM
- TGI (DU-145; read-out: pTGI): > 100 µM
- viability at 0.001 µM (SK-OV-3): 99%
- viability at 100 µM (SF-295): 8%
- viability at 0.1 µM (HT-29 [4]): 99%
- viability at 0.1 µM (OVCAR-8): 97%
- viability at 0.1 µM (BT-549): 87%
- LC50 (concentration killing 50% of initial cells) (NCI-H322M; read-out: LC50): > 100 µM
- TGI (NCI-H322M; read-out: TGI): > 100 µM
- LC50 (concentration killing 50% of initial cells) (NCI-H322M; read-out: pLC50 (converted)): > 100 µM
- TGI (NCI-H322M; read-out: pTGI): > 100 µM
- viability at 0.001 µM (MOLT-4): 96%
